# Assay results: article PMC6146057 (ACS chemical neuroscience, 2018)
# Entries after “also recorded” stand apart in the source; their conditions may differ.
# How the values were obtained:
# [1] = Plasma protein binding by equilibrium dialysis, human; assay type: in vitro ADME; conditions: pH 7.4
# Summary of the method: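 Plasma spiked with test article was dialysed against 25 mM phosphate buffer, pH 7.4, by equilibrium dialysis for 4 h at 37 °C with shaking. Aliquots from each chamber were matrix-matched, extracted with ice-cold acetonitrile, centrifuged and quantified by LC/MS/MS.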
# [2] = target: T1, rat M1 (Rattus norvegicus, UniProt P08482); experiment: [3H]-NMS competition radioligand binding; conditions: up to 30 μM, rat M1-CHO membranes
# T1 sequence (P08482 1-460): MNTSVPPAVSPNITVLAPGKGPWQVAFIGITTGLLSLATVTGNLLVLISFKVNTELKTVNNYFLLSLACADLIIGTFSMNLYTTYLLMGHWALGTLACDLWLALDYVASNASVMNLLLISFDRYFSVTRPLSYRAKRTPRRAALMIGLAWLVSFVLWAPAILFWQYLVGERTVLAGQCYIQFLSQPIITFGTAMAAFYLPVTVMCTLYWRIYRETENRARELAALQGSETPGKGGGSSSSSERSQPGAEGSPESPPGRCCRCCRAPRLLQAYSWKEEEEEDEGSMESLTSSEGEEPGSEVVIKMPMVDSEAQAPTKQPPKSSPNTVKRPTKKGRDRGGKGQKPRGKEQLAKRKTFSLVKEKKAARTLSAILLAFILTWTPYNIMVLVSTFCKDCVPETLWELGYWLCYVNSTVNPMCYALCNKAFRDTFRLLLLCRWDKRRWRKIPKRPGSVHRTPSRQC
# Summary of the method: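 Rat M1-CHO membranes (10 μg) were incubated with test compound (11-point 1:3 series, top final 30 μM) and 0.088 nM [3H]-NMS (Kd). Binding buffer was 20 mM HEPES, 10 mM MgCl2 and 100 mM NaCl, pH 7.4, for 1 h at room temperature with shaking. Nonspecific binding was defined with 10 μM atropine. Samples were filtered, washed three times with ice-cold Tris buffer and counted by scintillation.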
# [3] = target: T2, cytochrome P450 1A2 (Homo sapiens, UniProt P05177); experiment: CYP450 inhibition in human liver microsomes, 1A2; assay type: in vitro ADME
# T2 sequence (P05177 1-516): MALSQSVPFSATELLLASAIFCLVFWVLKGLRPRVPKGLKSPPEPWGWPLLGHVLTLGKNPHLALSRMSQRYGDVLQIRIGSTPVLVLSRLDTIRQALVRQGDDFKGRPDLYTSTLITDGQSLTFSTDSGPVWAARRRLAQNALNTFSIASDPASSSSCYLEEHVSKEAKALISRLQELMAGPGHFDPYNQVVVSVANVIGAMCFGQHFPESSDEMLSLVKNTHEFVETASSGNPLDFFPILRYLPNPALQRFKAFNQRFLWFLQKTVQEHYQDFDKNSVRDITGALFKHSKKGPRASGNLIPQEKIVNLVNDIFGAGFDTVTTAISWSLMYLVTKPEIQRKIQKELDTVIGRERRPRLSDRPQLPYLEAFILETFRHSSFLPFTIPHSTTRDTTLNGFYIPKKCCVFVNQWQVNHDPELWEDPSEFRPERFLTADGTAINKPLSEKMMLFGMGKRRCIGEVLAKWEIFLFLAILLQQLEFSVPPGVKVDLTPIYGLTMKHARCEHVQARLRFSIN
# [4] = tested on: rats; experiment: Contextual fear conditioning, risperidone-induced deficit; assay type: in vivo, rat; conditions: 10 mg/kg VU0486846 coadministered with 3 mg/kg risperidone
smiles,measurement,setting,value
"O=C(N[C@H]1CCCC[C@@H]1O)[C@H]1CN(Cc2ccc(-n3cccn3)cc2)c2ccccc2O1 [VU0486846, (2R)-N-[(1S,2S)-2-Hydroxycyclohexyl]-4-[(4-pyrazol-1-ylphenyl)-methyl]-2,3-dihydro-1,4-benzoxazine-2-carboxamide]",fraction unbound at 4 h,[1],0.12
same,Inhibition of orthosteric [3H]-NMS binding,[2],no displacement of [^3H]-NMS binding; also recorded: does not substantially inhibit binding
same,IC50,[3],> 30 µM
same,Conditioned freezing,[4],restored conditioned freezing to vehicle-treated control levels
